Compound activity deposited in PubChem by several laboratories.
Tb MetRS inh: T. brucei MetRS inhibitors, primary screen, biochemical, luminescence | inhibition, % at 11.9 µM | purified T. brucei MetRS, ATP depletion, Kinase-Glo luminescence | actives 0.4% (n = 360,000) | methionyl-tRNA synthetase (Trypanosoma brucei brucei);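 active = inhibition above a per-plate cutoff of the control wells' mean inhibition plus 3 SD, cut at about 5.5% in these data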;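 also: 0% = DMSO wells median and 100% = median of wells with control inhibitor compound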
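assay system = parasite MetRS enzyme | timing = 15 min preincubation, 2 h reaction, all 25 °C | evaluation = percent inhibition relative to median high and low control wells | medium = HEPES buffer containing pyrophosphatase, BSA, spermine, DTT | compound = single dose, 11.9 µM final nominal, 0.9% final DMSO | detection = Kinase-Glo luminescence, ATP depletion format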
AHR act: AHR activators, primary screen, cell-based, luminescence, luciferase reporter, human; Aryl hydrocarbon receptor (Homo sapiens), P35869; activation, % at 5 µM; actives 2.5% (n = 320,000); AHR-responsive luciferase reporter cells; in the data active = activation above about 47%;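 also: 0% = vehicle wells and 100% = reference agonist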
HTR2A ag: mouse Htr2a agonists via beta-arrestin recruitment, primary screen, cell-based, luminescence; 5-hydroxytryptamine receptor 2A (Mus musculus), P35363; CHO-K1 mHTR2A beta-arrestin complementation; percent of 30 µM serotonin response; activation, % at 7.6 µM; actives 0.66% (n = 360,000); AID 624169, 2012;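 active = activation above a run cutoff, the mean activation of all tested compounds plus 3 SD, cut at about 14% in these data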;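 also: 0% = plate median of compound wells and 100% = 30 µM serotonin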
Target sequence (P35363 whole entry, looked up): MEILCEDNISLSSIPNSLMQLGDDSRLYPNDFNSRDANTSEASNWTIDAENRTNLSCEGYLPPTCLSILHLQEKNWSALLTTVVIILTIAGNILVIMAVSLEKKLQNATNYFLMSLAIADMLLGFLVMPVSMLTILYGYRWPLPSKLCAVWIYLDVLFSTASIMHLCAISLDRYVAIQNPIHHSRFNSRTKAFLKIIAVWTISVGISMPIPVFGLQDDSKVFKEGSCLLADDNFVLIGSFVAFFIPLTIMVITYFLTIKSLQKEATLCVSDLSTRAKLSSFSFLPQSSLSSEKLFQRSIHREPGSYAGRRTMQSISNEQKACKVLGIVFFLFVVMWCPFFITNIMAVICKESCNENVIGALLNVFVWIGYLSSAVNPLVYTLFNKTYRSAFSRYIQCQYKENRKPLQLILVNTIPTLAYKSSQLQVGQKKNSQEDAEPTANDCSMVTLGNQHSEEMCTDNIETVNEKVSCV
AI-2 QS mod: Vibrio harveyi AI-2 quorum sensing modulators, primary screen, JMH597 strain, luminescence/OD600 ratio | actives 0.4% (n = 300,000) | activity change, % at 7.5 µM | Vibrio harveyi JMH597 AI-2 luminescence/OD600 ratio, 9 h; hits give low values; strain lacks LuxN and CqsS sensors; 0 = neutral-control median | AID 2094, 2009; in the data active = activity change below about -75%, passing the limit was not always enough;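 also: luminescence divided by OD600 gain over 9 h not by final OD600 alone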
MsrA inh: bovine MsrA enzyme inhibitors, primary screen, biochemical, absorbance, HTS; AID 651718, 2012; purified bovine MsrA, absorbance read-out; Methionine sulfoxide reductase A (Bos taurus); inhibition, % at 15.5 µM; actives 0.75% (n = 360,000); in the data active = inhibition above about 4.5%;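 also: 0% = vehicle wells with enzyme and 100% = reference inhibitor wells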
bovine MsrA act: bovine MsrA enzyme activators, primary screen, biochemical, absorbance, HTS. actives 0.3% (n = 360,000). activation, % at 10.6 µM. purified bovine MsrA, absorbance read-out. Methionine sulfoxide reductase A (Bos taurus); in the data active = activation above about 7.5%;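 also: 0% = vehicle and 100% = reference activator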
Active calls of the source: *; x = not tested or not shown. Only some compounds are listed: those with a hit (about 4.4% of all), similar ones and a draw of the others.

SMILES	Tb MetRS inh	AHR act	HTR2A ag	AI-2 QS mod	MsrA inh	bovine MsrA act
O=C(CN(Cc1ccccc1)C(=O)CCC(=O)Nc1nccs1)NCC1CCCO1 (centres undefined)	-2	2	8	22	1	-14
O=C(Nc1cccc(NC(=O)c2ccc3c(c2)OCO3)c1)c1ccccc1	-1	32	2	0	1	-5
Fc1ccc(-n2nnc(-c3cccnc3)n2)cc1	0	12	2	8	1	-4
COc1cc(C(=O)OCc2ccc(C)cc2)cc(NC(=O)c2cccs2)c1OC	0	58*	5	10	0	-6
CSC(=S)N/N=C/c1ccc(N(C)C)cc1	0	51*	2	17	2	-8
Cc1ccc(CNC(=O)c2ccc3c(c2)NC(=O)CS3)cc1	0	10	-1	-2	2	-3
O=C(CNC(=O)c1ccccc1F)N/N=C/c1cccnc1	0	3	1	22	0	-3
O=C(C(=O)N1CCC(CNS(=O)(=O)c2ccccc2)CC1)c1cc2ccccc2o1	x	x	x	x	2	x
O=C(CSc1ccc(-c2nc3ccccc3[nH]2)cn1)Nc1ccc2c(c1)OCCO2	2	5	-3	9	x	-2
O=[N+]([O-])c1cccnc1-n1cnc2ccccc21	0	1	4	4	1	-1
COc1ccccc1C1CC(c2ccc(Br)cc2)=NN1C(=O)c1cccnc1 (centres undefined)	1	63*	0	29	2	-3
Cc1ccc(CC(=O)N2CCN(S(=O)(=O)c3ccccc3)CC2)cc1C	0	3	0	23	4.6*	-10
O=C(O)c1cccc(S(=O)(=O)Nc2ccc(Oc3ccccc3)cc2)c1	0	3	5	x	0	-2
COc1ccc(C2O[C@@H](C)[C@@H]3C(=O)N4CCc5c([nH]c6ccccc56)[C@@H]4C[C@@H]3N2C)cc1 (some centres undefined)	x	x	x	x	-1	x
COc1ccc(OC)c(Nc2nc(-c3sc(NC(=O)CC(C)C)nc3C)cs2)c1	0	73*	-6	54	1	-3
COc1ccc(C#Cc2c(-c3ccccc3OC)oc3ccccc23)cc1	x	x	x	x	0	x
CC(=O)Nc1ccc(/C=N/NS(=O)(=O)c2cc(C)ccc2C)cc1	-1	0	-6	9	1	-9
O=C(Nc1ccc2c(c1)OCO2)Nc1cnccn1	0	37	1	-5	1	-2
Cc1cccc(C)c1NC(=O)CN(C)CC(=O)Nc1cc(Cl)ccc1C#N	0	13	2	15	1	-2
CCOC(=O)N1CCN(C(=O)CSc2nc3c([nH]c4ccccc43)c(=O)n2C)CC1	-1	51*	-1	3	1	0
Cc1cccc(NC(=O)Nc2cnccn2)c1C	-1	23	-1	12	1	-4
COc1ccc(CCc2nc(-c3ccc(-n4cccc4)cc3)no2)cc1	-1	-2	3	32	0	-1
COc1cc([N+](=O)[O-])ccc1N/C=C/C(=O)c1cccs1	-1	51*	-3	22	1	-5
CC(C)OC(=O)/C(=C\c1ccc2c(c1)c1ccccc1n2C)NC(=O)c1ccccc1	2	75*	4	1	2	-1
CCn1ncc(/C=N/NC(=O)c2cc(Cl)ccc2OC)c1C	0	76*	-2	16	1	-2
SMILES	Tb MetRS inh	AHR act	HTR2A ag	AI-2 QS mod	MsrA inh	bovine MsrA act
CC1(O)CC(C)(C)C(C#N)C(=O)N1 (centres undefined)	0	x	-1	x	-1	-4
C/C(=N\Nc1nc2ccccc2[nH]1)c1ccc(N2CCOCC2)cc1	2	76*	0	-4	3	-2
c1ccc2sc(NN=C3CCCCCC3)nc2c1	0	51*	-6	19	3	-3
COc1ccc(-c2[nH]ncc2/C=N\NC(=O)c2ccc(Br)o2)cc1OC	0	60*	-1	6	2	-7
Cc1ccn2c(=O)c(NC(=O)c3cccs3)c(C)nc2c1	0	1	7	62	3	-11
O=C(Nc1ccc(OC(=O)c2ccco2)cc1)c1ccco1	-4	1	4	21	-1	-14
CCCCn1nc(NC(=O)c2cccs2)c2cc3cc(OC)ccc3nc21	-1	50*	7	21	1	-4
O=c1[nH]c2cc3c(cc2cc1CN(Cc1cccnc1)C(=S)NCc1ccco1)OCCO3	1	28	-2	6	3	-5
O=C(Nc1nnc(-c2cccs2)o1)c1cccc(F)c1	0	13	-9	-85*	2	-3
Clc1nc(Oc2ccccc2)nc(-c2cn(-c3ccccc3)c3ccccc23)n1	0	8	4	8	0	-2
CC(C)c1ccc(/C=N/NC(=O)CCNC(=O)c2ccccc2)cc1	-1	11	-2	31	0	1
c1cncc(-c2nc(NCc3ccc4c(c3)OCO4)c3ccccc3n2)c1	2	64*	-5	17	1	-1
Cc1nn(C)c(C(=O)N/N=C/c2cccnc2)c1Br	0	5	-6	28	-1	-1
CCCCNc1cc(=O)n(C)c(=O)n1C	0	1	15*	41	0	-2
CC1C(=O)N(Cc2cn(Cc3ccco3)nn2)CCS(=O)(=O)N1Cc1ccc(-c2ccc(F)cc2)cc1 (centres undefined)	-1	x	1	x	-1	-3
O=C(NC(=S)NCCc1ccccc1)c1ccccc1F	0	74*	1	17	1	-1
FC(F)Oc1ccccc1/C=N/n1cnc2ccccc21	-1	49*	6	25	1	-14
Cc1cc(NC(=O)c2ccc(F)c(S(=O)(=O)N3CCCCC3)c2)no1	0	x	-2	17	0	-3
O=C(Nc1ccc(N2CCOCC2)cc1)c1ccc(Cl)c(S(=O)(=O)N2CCCC2)c1	1	-3	10	x	2	-1
O=C(Cc1cccs1)N1CCC(c2nc3c(nnn3Cc3ccccc3)c(=O)[nH]2)CC1	0	-4	4	10	-2	-2
COc1ccc(/C=N/Nc2nc(-c3cccnc3)nc3ccccc23)cc1OC	-1	68*	2	28	1	-3
O=C(Nc1nc(-c2ccccn2)cs1)c1ccc(Br)s1	-1	-4	2	-95*	1	-1
COc1ccc(CCn2c(S)nc3ccccc3c2=O)cc1	-1	68*	2	-9	1	-1
CCN(CC)C(=O)c1[nH]cnc1C(=O)Nc1cccc(Cl)c1	1	67*	2	x	1	-1
CCc1ccc(C(=O)Nn2cnc3ccccc3c2=O)cc1	-1	8	-4	-80*	-1	-1
